A selection: hits, their analogues and other compounds. The true share with any hit is near 1.5%.
APJ antagonist: antagonists of human apelin receptor APJ, primary screen, CHO-K1 cells, beta-arrestin complementation, luminescence; P35414; inhibition, % at 20 µM; actives 0.32% (n = 330,000);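 active = inhibition above about 40% at 20 µM, limit read from the data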;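 also: cells challenged with 10 nM apelin-13 agonist together with compound; plate controls were apelin-13 plus DMSO wells for no effect and DMSO wells lacking apelin-13 for full effect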
Target sequence (P35414 whole entry, looked up): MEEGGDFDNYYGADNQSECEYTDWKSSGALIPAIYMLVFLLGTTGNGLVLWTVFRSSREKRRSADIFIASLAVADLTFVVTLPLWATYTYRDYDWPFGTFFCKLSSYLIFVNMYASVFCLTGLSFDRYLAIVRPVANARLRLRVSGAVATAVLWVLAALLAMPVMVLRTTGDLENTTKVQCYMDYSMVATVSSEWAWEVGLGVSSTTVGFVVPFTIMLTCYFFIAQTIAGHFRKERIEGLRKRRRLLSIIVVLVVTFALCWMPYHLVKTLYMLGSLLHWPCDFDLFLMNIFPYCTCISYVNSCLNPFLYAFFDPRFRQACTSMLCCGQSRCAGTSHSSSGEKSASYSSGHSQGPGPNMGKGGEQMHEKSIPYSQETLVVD
APJ ag: agonists of human apelin receptor APJ, primary screen, CHO-K1 cells, PathHunter beta-arrestin, luminescence. P35414. 0% DMSO wells, 100% apelin. activation, % at 20 µM. actives 0.11% (n = 330,000). AID 2520, 2010;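 active = activation more than six SD over the plate average, tested at 20 µM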;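 also: 0% = DMSO alone and 100% = apelin-13 at 10 nM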
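Incubation: overnight seeding, 90 min compound at 25 °C, 1 h detection; test system: PathHunter CHO-K1 APJ (AGTRL-1) beta-arrestin reporter cells; amount: 1000 cells/well; doses: one dose, 20 µM compound, 1% DMSO; measured by: beta-gal luminescence; measure: agonist-driven arrestin binding to APJ; benchmarks: negative DMSO alone, positive Apelin-13 at 10 nM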
CCR6 antagonist: CCR6 receptor antagonists, primary screen, cell-based, CHO-K1, luminescence, beta-arrestin, uHTS. actives 0.49% (n = 340,000). inhibition, % at 20 µM. C-C chemokine receptor type 6 (Homo sapiens), P51684. CHO-K1 CCR6 PathHunter beta-arrestin, CCL20-stimulated. AID 493098, 2011;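 active = compounds whose inhibition of the agonist-driven luminescence signal at 20 µM reaches about 50%, limit read from the data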;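 also: cells stimulated with CCL20 at 14 nM final; plate controls were DMSO with CCL20 for no effect and DMSO without agonist for full effect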
CXCR6 inh: CXCR6 receptor inhibitors, primary screen, cell-based, beta-arrestin, luminescence, CHO-K1 PathHunter, 1536-well; C-X-C chemokine receptor type 6 (Homo sapiens), O00574; inhibition, % at 20 µM; actives 0.36% (n = 360,000); AID 602244, 2012; in the data active = inhibition above about 34%, passing the limit was not always enough;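 also: antagonist mode with CXCL16 agonist at 10 nM final; 0% = 10 nM CXCL16 with DMSO and 100% = unstimulated wells without agonist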
Target sequence (O00574 whole entry, looked up): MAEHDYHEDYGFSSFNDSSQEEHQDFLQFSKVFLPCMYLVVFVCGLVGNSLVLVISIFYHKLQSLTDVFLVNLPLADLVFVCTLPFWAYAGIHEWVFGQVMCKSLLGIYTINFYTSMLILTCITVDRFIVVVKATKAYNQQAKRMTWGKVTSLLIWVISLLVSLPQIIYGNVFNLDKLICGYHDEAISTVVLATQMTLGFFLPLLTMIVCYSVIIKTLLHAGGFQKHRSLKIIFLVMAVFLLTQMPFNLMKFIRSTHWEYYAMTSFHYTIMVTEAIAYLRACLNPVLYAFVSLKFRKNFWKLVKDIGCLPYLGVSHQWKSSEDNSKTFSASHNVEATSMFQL
EBI2 block: EBI2 receptor antagonists, beta-arrestin recruitment, primary screen, cell-based, luminescence, 7a,25-OHC stimulation, uHTS | 7a,25-OHC stimulated | actives 0.81% (n = 360,000) | inhibition, % at 5 µM | AID 651636, 2012; in the data active = inhibition above about 38%;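 also: enzyme fragment complementation signal reports receptor beta-arrestin coupling in cells; 0% = agonist plus DMSO wells and 100% = wells without agonist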
APJ ag conf: agonists of human apelin receptor APJ, confirmation, cell-based, single concentration, CHO-K1, beta-arrestin, luminescence. shares compounds with APJ ag. CHO-K1 APJ PathHunter beta-arrestin. activation, % at 20 µM. actives 10% (n = 310). AID 2764, 2010;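 active = activation above 40%, taking the highest of four retests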;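 also: plate controls were DMSO wells for no effect and apelin-13 at 10 nM for full effect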
Numbers without * were called inactive; · = no result shown.

SMILES | APJ antagonist | APJ ag | CCR6 antagonist | CXCR6 inh | EBI2 block | APJ ag conf
COc1cc2ccccc2cc1C(=O)Nc1ccc(N2CCN(C(=O)C(C)C)CC2)cc1 | -29.3 | 19.6* | 1.1 | 6.2 | 20.6 | 10.8
CC(=O)O[C@H]1CC[C@@]2(C)C(CCC3C2CC[C@]2(C)OC(=O)CCC32)C1 (some centres not stated) | 4.2 | -3.4 | 3.2 | 0.8 | 1.6 | ·
CN(C)c1ccc(C2Nc3ccccc3C(=O)N2NS(C)(=O)=O)cc1 (configuration not stated) | 8.3 | -0.2 | 10.7 | -7.4 | -5.7 | ·
COc1ccc(C(=O)OC(C)C(=O)NC(C)CCc2ccccc2)c(OC)c1 (configuration not stated) | -11.2 | -3.5 | 15.2 | 6.2 | 8.4 | ·
O=C(NCc1cccnc1)/C(=C/c1ccc(-c2ccc(Cl)cc2)o1)S(=O)(=O)c1ccccc1 | 35.5 | -2.1 | 48.5 | 25.9 | 54.4* | ·
COc1ccc(-c2cn3c(C)c(C(=O)Nc4cccc(NC(C)=O)c4)sc3n2)cc1 | -31.2 | 16.9* | 5.6 | -10.5 | 41.5 | 17.5
N#C/C(=C/C1=C(N2CCOCC2)C(=C/c2ccccc2)/CC1)C(=O)Nc1ccccc1F | · | · | 44.9 | 30.3 | 20.6 | ·
Cc1cc2ccccn2c1C(=O)c1nc(NCc2ccco2)ncc1Cl | 14.0 | 39.9* | 21.5 | 12.7 | 10.3 | 39.8
Cc1cccc(C(=O)OCC(=O)NC(C)CCc2ccccc2)c1O (configuration not stated) | -7.4 | -4.6 | 5.0 | -0.5 | -17.0 | ·
Cc1ccc(NC(=S)Nc2cccc3ccccc23)cc1 | -92.2 | 14.4 | 4.0 | -5.2 | 19.0 | ·
COc1cc(CNC(=O)OCC(C)C)cc(OC)c1OC | 4.2 | 18.4* | 3.5 | -3.8 | -2.1 | 6.5
C(=NN=C(NN=Cc1cccs1)NN=Cc1cccs1)c1cccs1 | · | · | 14.1 | 7.4 | 9.4 | ·
CS(=O)(=O)c1ccc(C(=O)CN2C(=O)NC3(CCCc4ccccc43)C2=O)cc1 (configuration not stated) | -17.2 | -2.0 | 2.8 | -3.7 | -0.3 | ·
CCOc1ccc(NC(=O)CN(C)C(=O)c2ccccc2SCc2c(C)noc2C)cc1OCC | 19.8 | 2.6 | -4.6 | -10.4 | -6.0 | ·
Cc1ccc2c(c1)c(=O)c1c3n2CCN(C(=O)CCl)C3CC1 (configuration not stated) | -15.5 | 36.6* | -4.5 | 1.0 | -20.6 | 22.2
O=C(NNC(=O)c1ccccc1Cl)c1ccc2c(c1)OCCO2 | -6.3 | -3.3 | 14.7 | -3.9 | -18.6 | ·
CCCCCN(C(=O)CCC(=O)OCc1cccc(Br)c1)c1c(N)n(CCCC)c(=O)[nH]c1=O | 6.1 | -3.9 | 14.9 | -0.9 | 5.5 | ·
CCOC(=O)c1oc2nc3c(cc2c1N)CCCC3 | 1.8 | 116.8* | 14.1 | 0.6 | 8.6 | 2.6
O=C(Nc1ccc(Cl)c([N+](=O)[O-])c1)ONC1=NCCCCC1 | -60.3 | 15.9* | -15.1 | -9.2 | -11.4 | 18.2
Cc1ccc(-n2ncc3c(N4CCN(c5ccccc5)CC4)ncnc32)c(C)c1 | -28.7 | 16.7* | -13.3 | -4.6 | -19.4 | 40.0*
Cc1ccc2c(=O)c(CN3CCCCCC3)c(C)[nH]c2c1C | 12.7 | 24.9* | 1.0 | 0.6 | -4.4 | 34.2
O=C(c1ccc(F)cc1Cl)N1CCN(S(=O)(=O)c2cccs2)CC1 | -16.0 | 2.0 | 1.7 | -3.7 | -7.4 | ·
O=C(NC(c1ccccc1)c1ccc2ccccc2n1)C1CCN(Cc2ccc(Oc3ccccc3)cc2)CC1 (configuration not stated) | · | · | · | 6.3 | 15.0 | ·
COc1cc(NC(=O)c2ccccc2)ccc1NC(=O)c1cc2ccccc2o1 | 3.4 | 17.0* | -5.5 | -0.7 | -9.6 | 1.2
CC(=O)Nc1ccc(Nc2nc(-c3cc4ccccc4oc3=O)cs2)cc1 | -2.9 | 17.4* | -7.8 | -15.9 | -13.6 | 16.2
SMILES | APJ antagonist | APJ ag | CCR6 antagonist | CXCR6 inh | EBI2 block | APJ ag conf
CCOc1cc2[nH]c(=S)n(CCCN3CCOCC3)c(=O)c2cc1OCC | 1.3 | 16.7* | -1.4 | -0.6 | 7.7 | 23.6
COc1ccc(NC(=O)/C(C#N)=C/c2ccc(Sc3nncn3C)c([N+](=O)[O-])c2)cc1 | -45.5 | 18.0* | 19.6 | -0.3 | -3.0 | 17.6
C=CCC(C(=O)OC)(C(=O)OC)c1ccc([N+](=O)[O-])cc1[N+](=O)[O-] | -34.8 | 14.3* | 2.1 | 0.8 | -12.6 | 4.2
CCOC(=O)C1=C(Cn2cnc3ccccc32)NC(=O)NC1c1cc(C)ccc1C (configuration not stated) | 30.6 | 62.2* | 12.7 | 8.6 | -41.7 | 58.6*
COc1cc(OC)cc(-c2n[nH]c(=S)n2-c2cc(OC)ccc2OC)c1 | -3.4 | 36.4* | 20.1 | 2.6 | -10.2 | 40.2*
O=C(Nc1ccc(F)cc1F)N1CCN(CCc2ccccc2)CC1 | 8.9 | -0.1 | -23.6 | -5.1 | 6.5 | ·
Cc1ccc(NC(=O)C/C(N)=N/OC(=O)Nc2ccc(C)c(Cl)c2)cc1 | -39.8 | 27.0* | -17.6 | -37.4 | 1.5 | 26.1
COC(=O)C1(Cc2cc(-c3cccnc3)no2)CCN(C(=O)OC(C)(C)C)CC1 | -191.2 | 36.4* | -12.2 | -26.7 | -42.3 | 31.6
CCOc1ccc(N(CC(=O)NCCSc2ccccn2)S(=O)(=O)c2ccc(Cl)cc2)cc1 | 4.2 | 0.3 | 11.1 | 16.0 | 23.7 | ·
CCN(CC)CCCNC(=O)c1cc(Cl)c(NC(=O)C2=C(C)OCCS2)cc1OC | 14.1 | 12.8* | 7.5 | 0.8 | -7.8 | 30.2
CC1(C)c2[nH]c3ccccc3c2C[C@@H]2C(=O)N(Cc3ccc(F)cc3)C(=O)N21 | -51.5 | 9.0 | -12.6 | -7.1 | -4.9 | ·
COC1(C)CC2C(CC1OC(=O)c1cc([N+](=O)[O-])cc([N+](=O)[O-])c1)C2(C)C (configuration not stated) | -52.3 | 13.5* | -61.0 | -11.7 | 4.9 | 20.7
CCC(=O)c1ccc(OCC(O)CN2CCOCC2)cc1 (configuration not stated) | 8.6 | -1.6 | -4.4 | -0.4 | -4.7 | ·
Cc1cccc(NC(=O)CNC(=O)CN2C(=O)NC3(CCc4ccccc43)C2=O)c1C (configuration not stated) | 4.3 | -0.5 | 1.5 | 5.2 | -4.6 | ·
COc1ccc(N2CCN(S(=O)(=O)CCNC(=O)/C=C/c3ccc4c(c3)OCO4)CC2)cc1 | -27.2 | -0.7 | 0.8 | -8.5 | 13.4 | ·
COC(=O)C1CC2(C(=O)OC)CC(C(=O)OC)(CC(C(=O)OC)C2=O)C1=O (configuration not stated) | · | · | 4.1 | -2.7 | -2.9 | ·
O=C(OCC(=O)c1ccc[nH]1)c1ccc(S(=O)(=O)C(F)F)cc1 | · | · | · | 2.5 | -0.4 | ·

Bioassay records (PubChem BioAssay)
